Numbered stars: 1 amine (or outer) side, 2 acyl side, 3 side chain; on linkers, the order of the positions; unused ones are H or OH. Square brackets hold non-standard residues; d marks the D form. Peptide text beside a SMILES is read from it. * marks the point of attachment. ξ: configuration not given here. Pyrrolidin1yl(2S-Ac) = CC(=O)[C@@H]1CCCN1*; ξF = NC(Cc1ccccc1)C(=O)O; X1 = CO[C@H](CC(C)C)N*; Boc = CC(C)(C)OC(=O)*; CO = O=C([*:1])[*:2]; OtBu = CC(C)(C)O*
Tested on: not listed separately
Assay: Michaelis constant was determined
Type: ADME

| Km | SMILES |
| --- | --- |
| 4 mM | CC(C)C[C@H](NC(=O)[C@H](CCC(=O)O)NC(=O)[C@@H](CCC(=O)O)NC(=O)[C@H](CC(C)C)NC(=O)[C@@H](N)Cc1ccccc1)C(=O)O |

Molecular target: T1, Vitamin K-dependent gamma-carboxylase (Rattus norvegicus) (UniProt O88496)
T1 sequence (whole entry): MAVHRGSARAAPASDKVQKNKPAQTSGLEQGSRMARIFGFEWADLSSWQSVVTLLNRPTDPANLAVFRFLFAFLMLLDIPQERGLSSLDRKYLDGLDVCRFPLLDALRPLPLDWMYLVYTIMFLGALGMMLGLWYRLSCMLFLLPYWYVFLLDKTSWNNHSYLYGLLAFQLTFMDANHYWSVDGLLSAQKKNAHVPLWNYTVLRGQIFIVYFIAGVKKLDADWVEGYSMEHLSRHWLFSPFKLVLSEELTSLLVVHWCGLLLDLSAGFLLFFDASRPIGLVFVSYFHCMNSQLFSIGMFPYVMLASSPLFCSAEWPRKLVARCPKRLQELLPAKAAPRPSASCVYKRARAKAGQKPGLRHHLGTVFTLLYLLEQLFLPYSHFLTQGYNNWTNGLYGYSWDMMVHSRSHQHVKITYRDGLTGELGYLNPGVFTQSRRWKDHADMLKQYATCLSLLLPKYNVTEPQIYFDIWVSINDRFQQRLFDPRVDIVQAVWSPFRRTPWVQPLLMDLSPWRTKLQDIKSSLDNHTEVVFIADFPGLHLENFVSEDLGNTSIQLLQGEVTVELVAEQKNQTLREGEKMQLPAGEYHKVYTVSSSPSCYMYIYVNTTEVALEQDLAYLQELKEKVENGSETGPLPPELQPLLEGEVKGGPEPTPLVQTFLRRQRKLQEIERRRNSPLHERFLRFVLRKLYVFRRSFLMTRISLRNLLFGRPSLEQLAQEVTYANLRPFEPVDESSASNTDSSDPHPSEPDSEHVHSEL
Assay: Relative activity for […] rat liver vitamin K dependent carboxylase mediated carboxylation of pentapeptide at 1 mM.
Type: functional, tissue-based
In short: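 Carboxylase source was Triton-solubilized liver microsomes from vitamin K-deficient rats, pellets KCl-washed. Peptide at 1 mM was incubated with NaH¹⁴CO₃ and vitamin K-H₂ (in ethanol) at 17 °C for 10–20 min. Read-out was ¹⁴CO₂ in TCA-soluble material, with the ethanol-only background subtracted. Activity is given as % of the 1 mM reference pentapeptide on the same preparation; duplicate incubations.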

| SMILES | Relative activity |
| --- | --- |
| CC(C)(C)OC(=O)N[C@H](CCC(=O)O)C(=O)NCc1ccccc1 | < 1% |
| COC(=O)[C@H](CC(C)C)NC(=O)[C@H](CCC(=O)O)NC(=O)[C@@H](CCC(=O)O)NC(=O)OC(C)(C)C | < 1% |
| COC(=O)NC(=O)[C@H](CC(C)C)NC(=O)[C@H](CCC(=O)O)NC(=O)C(CC(=O)O)NC(=O)OC(C)(C)C (stereo partly drawn) | 11% |
| COC(=O)[C@H](CCC(=O)O)NC(=O)[C@H](C)NC(=O)[C@H](CCC(=O)O)NC(=O)[C@H](CC(C)C)NC(=O)N1CCC[C@H]1C(C)=O ({Pyrrolidin1yl(2S-Ac)-CO}-LEAE-OMe) | 25% |
| CC(C)C[C@H](NC(=O)[C@H](CCC(=O)O)NC(=O)[C@H](CCC(=O)O)NC(=O)CNC(=O)[C@@H](N)Cc1ccccc1)C(=O)O (H-FGEEL-OH) | 4% |
| CC(C)C[C@H](NC(=O)[C@H](CCC(=O)O)NC(=O)[C@H](CC(C)C)NC(=O)[C@H](CCC(=O)O)NC(=O)[C@H](Cc1ccccc1)NC(=O)O)C(=O)O (HELM PEPTIDE1{[O=C(O)[*:2]].F.E.L.E.L}$$$$V2.0) | < 1% |
| CC(C)C[C@H](NC(=O)[C@H](CCC(=O)O)NC(=O)[C@@H](CCC(=O)O)NC(=O)[C@H](CC(C)C)NC(=O)[C@@H](N)Cc1ccccc1)C(=O)O | 100% |
| COC(=O)[C@H](CC(C)C)NC(=O)[C@@H](CCC(=O)O)NC(=O)[C@H](CCC(=O)O)NC(=O)[C@H](CC(C)C)NC(=O)[C@H](Cc1ccccc1)NC(=O)OC(C)(C)C | < 1% |
| COC(=O)[C@H](CC(C)C)NC(=O)[C@H](CCC(=O)O)NC(=O)[C@H](CCC(=O)O)NC(=O)CNC(=O)[C@H](Cc1ccccc1)NC(=O)OC(C)(C)C (HELM PEPTIDE1{[CC(C)(C)OC(=O)[*:2]].F.G.E.E.L.[CO[*:1]]}$$$$V2.0) | 25% |
| CO[C@H](CC(C)C)NC(=O)[C@H](CCC(=O)O)NC(=O)[C@H](CCC(=O)O)NC(=O)[C@H](CC(C)C)NC(=O)OC(C)(C)C | 77% |
| COC(=O)[C@H](CCC(=O)O)NC(=O)[C@H](C)NC(=O)[C@H](CCC(=O)O)NC(=O)[C@H](CC(C)C)NC(=O)OC(C)(C)C (HELM PEPTIDE1{[CC(C)(C)OC(=O)[*:2]].L.E.A.E.[CO[*:1]]}$$$$V2.0) | 46% |
| CC(C)(C)OC(=O)N[C@H](CCC(=O)O)C(=O)OCc1ccccc1 | 5% |
| CO[C@@H](CC(C)C)NC(=O)[C@@H](CCC(=O)O)NC(=O)OC(C)(C)C | < 1% |
| CC(C)C[C@H](NC(=O)[C@H](CCC(=O)O)NC(=O)[C@H](CCC(=O)O)NC(=O)[C@H](CC(C)C)NC(=O)[C@H](Cc1ccccc1)NC(=O)c1ccccc1)C(=O)O (HELM PEPTIDE1{[O=C(c1ccccc1)[*:2]].F.L.E.E.L}$$$$V2.0) | 27% |
| CO[C@H](CC(C)C)NC(=O)[C@H](CCC(=O)O)NC(=O)[C@H](CCC(=O)O)NC(=O)[C@H](CC(C)C)NC(=O)C(Cc1ccccc1)NC(=O)OC(C)(C)C (stereo partly drawn) (Boc-[ξF]LEE-X1) | 24% |
| COC(=O)[C@@H](CC(C)C)NC(=O)[C@H](CCC(=O)O)NC(=O)[C@H](CCC(=O)O)NC(=O)OC(C)(C)C | 19% |
| COC(=O)[C@H](CC(C)C)NC(=O)[C@H](CCC(=O)O)NC(=O)[C@H](CCC(=O)O)NC(=O)[C@H](C)NC(=O)OC(C)(C)C (HELM PEPTIDE1{[CC(C)(C)OC(=O)[*:2]].A.E.E.L.[CO[*:1]]}$$$$V2.0) | 19% |
| COC(=O)NC(=O)[C@H](CC(C)C)NC(=O)[C@H](CCC(=O)O)NC(=O)C(CCC(=O)O)NC(=O)OC(C)(C)C (stereo partly drawn) | < 1% |
| COC(=O)[C@H](CC(C)C)NC(=O)[C@H](CCC(=O)O)NC(=O)[C@H](CCC(=O)O)NC(=O)CNC(=O)OC(C)(C)C (HELM PEPTIDE1{[CC(C)(C)OC(=O)[*:2]].G.E.E.L.[CO[*:1]]}$$$$V2.0) | 6% |
| CC(C)C[C@H](NC(=O)[C@H](CCC(=O)O)NC(=O)[C@H](CCC(=O)O)NC(=O)[C@H](C)NC(=O)[C@@H](N)Cc1ccccc1)C(=O)O (H-FAEEL-OH) | 72% |
| COC(=O)[C@H](CC(C)C)NC(=O)[C@H](CCC(=O)O)NC(=O)[C@H](CCC(=O)O)NC(=O)OC(C)(C)C | 107% |

Now from value to compound:

| Relative activity | SMILES |
| --- | --- |
| < 1% | COC(=O)[C@H](CC(C)C)NC(=O)[C@@H](CCC(=O)O)NC(=O)[C@H](CCC(=O)O)NC(=O)OC(C)(C)C |
| 77% | COC(=O)[C@@H](CC(C)C)NC(=O)[C@H](CCC(=O)O)NC(=O)[C@H](CCC(=O)O)NC(=O)[C@H](CC(C)C)NC(=O)OC(C)(C)C |
| 149% | CCC(=O)N[C@@H](Cc1ccccc1)C(=O)N[C@@H](CC(C)C)C(=O)N[C@@H](CCC(=O)O)C(=O)N[C@@H](CCC(=O)O)C(=O)N[C@@H](CC(C)C)C(=O)O (HELM PEPTIDE1{[CCC(=O)[*:2]].F.L.E.E.L}$$$$V2.0) |
| < 1% | COC(=O)NC(=O)[C@H](CC(C)C)NC(=O)[C@H](CCCC(=O)O)NC(=O)C(CCCC(=O)O)NC(=O)OC(C)(C)C (stereo partly drawn) |
| < 1% | COC(=O)[C@H](CC(C)C)NC(=O)[C@@H](CCC(=O)O)NC(=O)[C@@H](CCC(=O)O)NC(=O)OC(C)(C)C |
| 6% | COC(=O)NC(=O)[C@H](CC(C)C)NC(=O)[C@H](CCC(=O)O)NC(=O)C(CCSC)NC(=O)CC(C)C (stereo partly drawn) |
| 6% | CC(C)C[C@H](NC(=O)[C@H](CO)NC(=O)[C@H](CCC(=O)O)NC(=O)[C@H](CC(C)C)NC(=O)[C@H](C)NC(=O)[C@H](CCC(=O)O)NC(=O)[C@@H](N)Cc1ccccc1)C(=O)O (H-FEALESL-OH) |
| 19% | COC(=O)[C@H](CCC(=O)O)NC(=O)[C@H](C)NC(=O)[C@H](CCC(=O)O)NC(=O)[C@H](CC(C)C)NC(=O)N1CCC[C@H]1C(=O)OC(C)(C)C ({OtBu-Pro-CO}-LEAE-OMe) |
| 8% | CC(C)C[C@H](NC(=O)[C@H](CCC(=O)O)NC(=O)[C@H](CCC(=O)O)NC(=O)[C@@H](N)CC(C)C)C(=O)O (H-LEEL-OH) |
| < 1% | COC(=O)[C@H](CC(C)C)NC(=O)[C@@H](CCC(=O)O)NC(=O)[C@@H](CCC(=O)O)NC(=O)[C@H](CC(C)C)NC(=O)[C@H](Cc1ccccc1)NC(=O)OC(C)(C)C |
| < 1% | COC(=O)[C@H](CC(C)C)NC(=O)[C@H](CCC(=O)O)NC(=O)[C@@H](CCC(=O)O)NC(=O)[C@H](CC(C)C)NC(=O)[C@H](Cc1ccccc1)NC(=O)OC(C)(C)C |
| < 1% | COC(=O)NC(=O)[C@H](CC(C)C)NC(=O)[C@H](CC(=O)O)NC(=O)C(CC(=O)O)NC(=O)OC(C)(C)C (stereo partly drawn) |
| 11% | COC(=O)NC(=O)[C@H](CC(C)C)NC(=O)[C@H](CC(=O)O)NC(=O)C(CCC(=O)O)NC(=O)OC(C)(C)C (stereo partly drawn) |
| 19% | COC(=O)[C@@H](CC(C)C)NC(=O)[C@H](CCC(=O)O)NC(=O)[C@H](CCC(=O)O)NC(=O)[C@@H](CC(C)C)NC(=O)OC(C)(C)C |
| 55% | COC(=O)[C@H](CC(C)C)NC(=O)[C@H](CCC(=O)O)NC(=O)[C@H](CCC(=O)O)NC(=O)[C@@H](CC(C)C)NC(=O)OC(C)(C)C |
| 4% | COC(=O)NC(=O)[C@H](CCC(=O)O)NC(=O)[C@H](C)NC(=O)[C@H](CCC(=O)O)NC(=O)OC(C)(C)C |

Source: ChEMBL document CHEMBL1121850, “Synthesis of peptide analogues of prothrombin precursor sequence 5-9. Substrate specificity of vitamin K dependent carboxylase” (J Med Chem, 1981)
